The source made the active and inactive calls.
How the values were obtained:
Heat shock protein HSP90 [1] = molecular target: T1, Heat shock protein HSP90 (Homo sapiens, UniProt P07900+P08238); assay: Inhibition of biotinylated geldanamycin binding to human recombinant Hsp90 ATP binding domain after 60 mins by fluorescence assay; format: protein assay
[2] = Antiproliferative activity against human prostate cancer cells after 48 hrs by sulforhodamine B assay; format: functional; conditions: Cancer cell lines
Procedure, shortened: (§1)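 Compounds run through the NCI DTP screen on its full human tumour cell line panels. Those that passed the selection criteria were tested twice in the five-dose concentration format. The MG_MID for each experiment is the arithmetic mean over all cell lines tested.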

[3] = Antiproliferative activity against human colon cancer cells after 48 hrs by sulforhodamine B assay; format: functional; conditions: Cancer cell lines; procedure, shortened: as §1
[4] = Antiproliferative activity against human CNS cancer cells after 48 hrs by sulforhodamine B assay; format: functional; conditions: Cancer cell lines; procedure, shortened: as §1
[5] = Antiproliferative activity against human breast cancer cells after 48 hrs by sulforhodamine B assay; format: functional; conditions: Cancer cell lines; procedure, shortened: as §1
[6] = Antiproliferative activity against human non-small cell lung cancer cells after 48 hrs by sulforhodamine B assay; format: functional; conditions: Cancer cell lines; procedure, shortened: as §1
[7] = Antiproliferative activity against human melanoma cells after 48 hrs by sulforhodamine B assay; format: functional; conditions: Melanoma cell; procedure, shortened: as §1
[8] = Antiproliferative activity against human ovarian cancer cells after 48 hrs by sulforhodamine B assay; format: functional; conditions: Cancer cell lines; procedure, shortened: as §1
[9] = Antiproliferative activity against human renal cancer cells after 48 hrs by sulforhodamine B assay; format: functional; conditions: Cancer cell lines; procedure, shortened: as §1
[10] = Antiproliferative activity against human leukemia cells after 48 hrs by sulforhodamine B assay; format: functional; conditions: Leukemia cell; procedure, shortened: as §1
Heat shock protein HSP90 [11] = molecular target: T1, Heat shock protein HSP90; assay: Inhibition of Hsp90 in human MCF7 cells assessed as decrease in ErbB2 level after 24 hrs by Western blotting analysis; format: cell-based
Procedure, shortened: (§2)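 Total cellular extracts were analysed by Western blot for Cdk4, c-Raf, ErbB2 and Hsp72, with β-actin as the loading control.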

MCF7 [12] = assay: Cell cycle arrest in human MCF7 cells assessed as decrease in G2/M phase cells at 0.548 uM after 48 hrs by propidium iodide staining-based FACS flow cytometric analysis; format: functional
Procedure, shortened: (§3)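 Cells were collected and DNA stained with propidium iodide. Flow cytometry gave the cell cycle phase distribution against untreated controls. Values are mean ± SD of three independent experiments.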

Heat shock protein HSP90 [13] = molecular target: T1, Heat shock protein HSP90; assay: Inhibition of Hsp90 in human MCF7 cells assessed as decrease in Cdk4 level after 24 hrs by Western blotting analysis; format: cell-based; procedure, shortened: as §2
Heat shock protein HSP90 [14] = molecular target: T1, Heat shock protein HSP90; assay: Inhibition of Hsp90 in human MCF7 cells assessed as decrease in cRAF level after 24 hrs by Western blotting analysis; format: cell-based; procedure, shortened: as §2
NCI-H522 = assay: Antiproliferative activity against human NCI-H522 cells after 48 hrs by sulforhodamine B assay; format: functional; conditions: NCI-H522, 48 h; procedure, shortened: as §1
Heat shock protein HSP90 [15] = molecular target: T1, Heat shock protein HSP90; assay: Inhibition of Hsp90 in human MCF7 cells assessed as decrease in ErbB2 level at 0.5 to 2 fold GI50 after 24 hrs by Western blotting analysis; format: cell-based; procedure, shortened: as §2
Heat shock protein HSP90 [16] = molecular target: T1, Heat shock protein HSP90; assay: Inhibition of Hsp90 in human MCF7 cells assessed as decrease in cRAF level at 0.5 to 2 fold GI50 after 24 hrs by Western blotting analysis; format: cell-based; procedure, shortened: as §2
MCF7 [17] = assay: Antitumor activity in human MCF7 cells assessed as induction of necrosis after 24 hrs by LDH assay; format: functional, cell-based
MCF7 [18] = assay: Cell cycle arrest in human MCF7 cells assessed as increase in G2/M phase cells at 0.548 uM after 24 hrs by propidium iodide staining-based FACS flow cytometric analysis (reference value: 24 %); format: functional; procedure, shortened: as §3
Heat shock protein HSP90 [19] = molecular target: T1, Heat shock protein HSP90; assay: Inhibition of Hsp90 in human MCF7 cells assessed as decrease in Cdk4 level at 0.5 to 2 fold GI50 after 24 hrs by Western blotting analysis; format: cell-based; procedure, shortened: as §2
MCF7 [20] = assay: Cell cycle arrest in human MCF7 cells assessed as decrease in G0/G1 phase cells at 0.548 uM after 48 hrs by propidium iodide staining-based FACS flow cytometric analysis; format: functional; procedure, shortened: as §3
MCF7 [21] = assay: Cell cycle arrest in human MCF7 cells assessed as decrease in S phase cells at 0.548 uM after 48 hrs by propidium iodide staining-based FACS flow cytometric analysis; format: functional; procedure, shortened: as §3
MCF7 [22] = assay: Cell cycle arrest in human MCF7 cells assessed as accumulation at G2/M phase after 24 hrs by propidium iodide staining-based FACS flow cytometric analysis; format: functional; procedure, shortened: as §3
MCF7 [23] = assay: Cell cycle arrest in human MCF7 cells assessed as accumulation at sub G0/G1 phase at 0.548 uM after 48 hrs by propidium iodide staining-based FACS flow cytometric analysis; format: functional; procedure, shortened: as §3
SF-295 = assay: Antiproliferative activity against human SF295 cells after 48 hrs by sulforhodamine B assay; format: functional; conditions: SF-295, 48 h; procedure, shortened: as §1
MCF7 [24] = assay: Cell cycle arrest in human MCF7 cells assessed as decrease in G0/G1 phase cells at 0.548 uM after 24 hrs by propidium iodide staining-based FACS flow cytometric analysis (reference value: 65 %); format: functional; parameters: scale not given: the % may be the effect or the level left; procedure, shortened: as §3
MCF7 [25] = assay: Cell cycle arrest in human MCF7 cells assessed as decrease in S phase cells at 0.548 uM after 24 hrs by propidium iodide staining-based FACS flow cytometric analysis (reference value: 11 %); format: functional; parameters: scale not given: the % may be the effect or the level left; procedure, shortened: as §3
Heat shock protein HSP90 [26] = molecular target: T1, Heat shock protein HSP90; assay: Inhibition of Hsp90 in human MCF7 cells assessed as upregulation of Hsp72 at 0.5 to 2 fold GI50 after 24 hrs by Western blotting analysis; format: cell-based; procedure, shortened: as §2

SMILES	EC50 (Heat shock protein HSP90 [1]) [nM]	GI50 [2] [nM]	GI50 [3] [nM]	GI50 [4] [nM]	GI50 [5] [nM]	GI50 [6] [nM]	GI50 [7] [nM]	GI50 [8] [nM]	GI50 [9] [nM]	GI50 [10] [nM]	other results
CN(C)c1ccc(-c2cc(-c3cccc(NS(C)(=O)=O)c3)nc(N)c2C#N)cc1	371	30	40	40	100	60	60	80	50	40	
COc1cccc(-c2cc(-c3cccc(NS(C)(=O)=O)c3)nc(N)c2C#N)c1O	252	130	150	160	260	250	120	210	290	140	inhibition (Heat shock protein HSP90 [11]): Dose-dependent effect; Activity (MCF7 [12]): Active; inhibition (Heat shock protein HSP90 [13]): Dose-dependent effect; inhibition (Heat shock protein HSP90 [14]): Dose-dependent effect; GI50 (NCI-H522): 24 nM; inhibition (Heat shock protein HSP90 [15]): Active; inhibition (Heat shock protein HSP90 [16]): Active; Activity (MCF7 [17]): Active; Activity (MCF7 [18]): 53%; inhibition (Heat shock protein HSP90 [19]): Active; Activity (MCF7 [20]): Active; Activity (MCF7 [21]): Active; Activity (MCF7 [22]): Dose-dependent effect; Activity (MCF7 [23]): Active; GI50 (SF-295): 43 nM; Activity (MCF7 [24]): 40%; Activity (MCF7 [25]): 7%; inhibition (Heat shock protein HSP90 [26]): Active
COc1cccc(-c2cc(-c3cccc(NS(C)(=O)=O)c3)nc(N)c2C#N)c1	> 10000										
CS(=O)(=O)Nc1cccc(-c2cc(-c3ccc(O)cc3)c(C#N)c(N)n2)c1	> 10000										
COc1ccc(-c2cc(-c3cccc(NS(C)(=O)=O)c3)nc(N)c2C#N)cc1OC	867										
CS(=O)(=O)Nc1cccc(-c2cc(-c3ccccc3Cl)c(C#N)c(N)n2)c1	950	780	550	510	460	1100	660	980	660	580	
COc1ccc(-c2cc(-c3cccc(NS(C)(=O)=O)c3)nc(N)c2C#N)cc1	541	130	100	80	140	130	80	220	130	100	
CS(=O)(=O)Nc1cccc(-c2cc(-c3cccc(F)c3)c(C#N)c(N)n2)c1	> 10000										
CCN(CC)c1ccc(-c2cc(-c3cccc(NS(C)(=O)=O)c3)nc(N)c2C#N)cc1	783										
CS(=O)(=O)Nc1cccc(-c2cc(-c3ccccc3Br)c(C#N)c(N)n2)c1	> 10000										
COc1ccccc1-c1cc(-c2cccc(NS(C)(=O)=O)c2)nc(N)c1C#N	634										
